In data set [1] the target is T1, Corticotropin-releasing factor receptor 1 (Rattus norvegicus, UniProt P35353).
T1 sequence (P35353 whole entry): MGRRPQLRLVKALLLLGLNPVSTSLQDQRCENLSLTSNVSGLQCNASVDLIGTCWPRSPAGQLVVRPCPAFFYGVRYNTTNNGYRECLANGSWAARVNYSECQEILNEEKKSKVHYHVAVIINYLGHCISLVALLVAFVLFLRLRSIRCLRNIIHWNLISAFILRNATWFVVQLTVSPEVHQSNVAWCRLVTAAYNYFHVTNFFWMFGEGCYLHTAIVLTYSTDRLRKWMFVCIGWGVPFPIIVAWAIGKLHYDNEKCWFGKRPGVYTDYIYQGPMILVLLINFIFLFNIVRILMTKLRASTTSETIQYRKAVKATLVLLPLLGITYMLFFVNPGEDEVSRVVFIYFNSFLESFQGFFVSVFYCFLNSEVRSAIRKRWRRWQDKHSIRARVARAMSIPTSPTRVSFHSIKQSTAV
The experiment in a line: Displacement of [125I]Tyr0-ovine CRF from CRF1 receptor in rat cortical membrane by gamma counting. Type of data set: cell membranes. A digest of the protocol:
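Inhibition of 125I-Tyr0-ovine-CRF binding to rat cortical membranes measured across dilutions of test drug; IC50 derived by iterative curve fitting.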
In general terms: Loss of bound radioactivity is the signal in a displacement assay; it reports binding, not function.

For data set [2], the system named is Canis familiaris. As to the kind of experiment: Ex vivo displacement of [125I]Tyr0-ovine CRF from CRF1 receptor in dog at 5 mg/kg, po measured in plasma after 2 hrs. Conditions: Canis lupus familiaris. It is filed as functional. A digest of the protocol: (§1)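 Beagle dogs given 5 mg/kg po (free base), in Labrafil or Tween-80/0.5% methylcellulose 1:99; plasma drawn 2 and 10 h postdose, diluted 10-fold in binding buffer, and tested for inhibition of 125I-Tyr0-ovine-CRF binding to rat receptors; mean ± SD, n = 3.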

The test system of data set [3] is Canis familiaris. The experiment in a line: Ex vivo displacement of [125I]Tyr0-ovine CRF from CRF1 receptor in dog at 5 mg/kg, po measured in plasma after 10 hrs. As to conditions: Canis lupus familiaris. Type of data set: functional. A digest of the protocol: as §1
Data set [4] has as its target T2, Corticotropin-releasing factor receptor 1 (Homo sapiens, UniProt P34998).
T2 sequence (P34998 whole entry): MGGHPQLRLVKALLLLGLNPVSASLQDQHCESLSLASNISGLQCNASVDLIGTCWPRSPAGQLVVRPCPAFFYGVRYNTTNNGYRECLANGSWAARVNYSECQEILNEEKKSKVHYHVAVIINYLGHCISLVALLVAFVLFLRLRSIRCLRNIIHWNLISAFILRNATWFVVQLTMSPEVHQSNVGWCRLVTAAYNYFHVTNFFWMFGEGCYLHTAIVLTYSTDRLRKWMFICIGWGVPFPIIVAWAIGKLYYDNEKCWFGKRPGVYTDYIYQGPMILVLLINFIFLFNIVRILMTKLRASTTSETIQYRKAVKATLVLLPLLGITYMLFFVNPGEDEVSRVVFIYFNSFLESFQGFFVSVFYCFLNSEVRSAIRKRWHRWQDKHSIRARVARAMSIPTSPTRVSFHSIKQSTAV
As to the kind of experiment: Binding affinity to CRF1 receptor in human IMR32 cells. It is filed as cell-based, IMR-32.

For data set [5], the target named is T1, Corticotropin-releasing factor receptor 1. The experiment in a line: Antagonist activity at CRF1 receptor in rat brain homogenates assessed as inhibition of CRF-stimulted cAMP production. Type of data set: functional, tissue-based. The essentials:
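Rat cortical homogenate (0.8 mg original wet weight tissue) incubated 10 min at 37 °C in 100 mM Tris-HCl pH 7.4, 10 mM MgCl2, 0.4 mM EGTA, 0.1% BSA, 1 mM IBMX, creatine phosphate/phosphocreatine kinase, 100 nM ovine-CRF; started with 1 mM ATP/[32P]ATP; [32P]cAMP separated on Dowex and alumina columns, [3H]cAMP recovery marker; n = 3.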
(In general: cAMP levels reflect the balance of adenylyl cyclase and phosphodiesterase activity.)

Data set [6] relates to Rattus norvegicus. As to the kind of experiment: Toxicity in Sprague-Dawley rat assessed as total distance traveled at 30 mg/kg, po after 1 hr by open-field locomotor activity test. Type of data set: organism-based. Also noted: dose 30 mg/kg, route oral. Conditions: in vivo. A digest of the protocol: (§2)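 Male Sprague-Dawley rats received a single oral gavage dose of 30 mg/kg (free base weight) in 0.5% methocel–Tween-80 (99:1) or vehicle alone. Behaviour was assessed 1 h postdose, as time on the rotorod in seconds for the rotorod test and total distance travelled in cm for open-field locomotor activity. Values are mean ± SEM, n = 8 per group.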

The subject of data set [7] is Rattus norvegicus. As to the kind of experiment: Toxicity in Sprague-Dawley rat assessed as time spent on rotarod at 30 mg/kg, po after 1 hr by rotarod test. It is filed as organism-based. On the set-up: dose 30 mg/kg, route oral. As to conditions: in vivo. The essentials:
as §2
Background: Falling from the rotarod earlier than controls is read as motor impairment.

The subject of data set [8] is Rattus norvegicus. The experiment in a line: Anxiolytic-like activity in Sprague-Dawley rat assessed as increase in time spent in open arms at 18 mg/kg, po measured after 1 hr by elevated plus maze test. It is filed as functional, organism-based. On the set-up: dose 18 mg/kg. A digest of the protocol:
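Group-housed male Sprague-Dawley rats (180-300 g) dosed po in 0.25% Methocel 1 h before elevated plus maze; arm entry defined as all four paws in arm; percent time in open arms scored; test doses 1.0, 3.0, 10, 30 mg/kg; positive control at 18 mg/kg; n = 13-15/dose; mean ± SEM, ANOVA then Fisher's LSD.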

Data set [9] deals with Rattus norvegicus. The experiment in a line: Anxiolytic-like activity in Sprague-Dawley rat assessed as decrease in latency to exit dark chamber at 10 mg/kg, po measured after 1 hr by defensive withdrawal test relative to control. It is filed as functional. Also noted: scale not given: the % may be the effect or the level left. The essentials:
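Male Sprague-Dawley rats (180-300 g), individually housed; open field with cylindrical dark chamber; oral dosing in 0.25% Methocel 1 h before a 15 min session scored blind via video; latency to place all four paws in open field recorded, maximum 900 s; test doses 1.0, 3.0, 10, 30 mg/kg; positive control at 10 mg/kg; n = 12/dose; Kruskal-Wallis then Mann-Whitney U.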

From ChEMBL document CHEMBL1138477, “8-(4-Methoxyphenyl)pyrazolo[1,5-a]-1,3,5-triazines: selective and centrally active corticotropin-releasing factor receptor-1 (CRF1) antagonists” (J Med Chem, 2009) come the findings set out here.

Activity calls are given as the source filed them.

As a reminder, the IC50 is the concentration at which inhibition is half-maximal. The term inhibition in vivo denotes the change of the read-out against control, counted positive when it falls.

In the case of `COCCN(CC1CC1)c1nc(C)nc2c(-c3c(C)cc(OC)cc3OC)c(C)nn12`, in [1], the IC50 turned out to be 1.8 nM.
In data set [1], `CCCCN(CC)c1nc(C)nc2c(-c3c(C)cc(OC)cc3C)c(C)nn12` yielded an IC50 of 4.22 nM.
Compound `CCN(CC)c1nc(C)nc2c(-c3cc(OC)c(OC)cc3Br)c(C)nn12` came in with an IC50 in [1] of 4.06 nM.
For the compound `CCCC(C)Nc1nc(C)nc2c(-c3c(C)cc(OC)cc3OC)c(C)nn12` (centres undefined), the concentration for half-maximal inhibition (IC50) in data set [1] is 2.14 nM.
In turn, `CCN(CC)c1nc(C)nc2c(-c3ccc(OC)c(C)c3C)c(C)nn12` returned an IC50 in data set [1] of 38.6 nM.
`CCC(CC)Nc1nc(C)nc2c(-c3ccc(OC)c(C)c3C)c(C)nn12` showed an IC50 in data set [1] of 11.3 nM.
Take `CCCN(CC1CC1)c1nc(C)nc2c(-c3ccc(OC)cc3C)c(C)nn12`: the IC50 in data set [1] is 1.96 nM.
Regarding `CCC(CC)Nc1nc(C)nc2c(-c3ccc(OC)cc3)c(C)nn12`, in data set [1], the IC50 was found to be 3.8 nM.
On to `COCCN(CCOC)c1nc(C)nc2c(-c3cc(F)c(OC)cc3Cl)c(C)nn12`, for which, in data set [1], the half-inhibitory concentration (IC50) turned out to be 1.18 nM.
`CCCN(CCC#N)c1nc(C)nc2c(-c3ccc(OC)cc3C)c(C)nn12` came in with a concentration for half-maximal inhibition (IC50) in [1] of 2.16 nM.
In data set [1], `CCN(CCOC)c1nc(C)nc2c(-c3c(C)cc(OC)cc3OC)c(C)nn12` yielded an IC50 of 1.78 nM. The results for the inhibition in vivo at 5 mg/kg in data set [2] and in data set [3] were 86% and 54%, respectively.
As to `CCCCN(CC)c1nc(C)nc2c(-c3ccc(OC)cc3C)c(C)nn12`, the IC50 in [1] was found to be 2.3 nM.
`COCCN(CCOC)c1nc(C)nc2c(-c3cc(OC)c(OC)cc3Cl)c(C)nn12` registered an IC50 in [1] of 8 nM.
Take `CCN(CC)c1nc(C)nc2c(-c3c(C)cc(OC)cc3OC)c(C)nn12`: in data set [1], the IC50 is 1.2 nM. Also, the inhibition in vivo at 5 mg/kg in data set [2] was 56%; in [3] it was 30%.
In the case of `COc1ccc(-c2c(C)nn3c(N4CCCC4)nc(C)nc23)c(C)c1`, the IC50 in data set [1] turned out to be 80.7 nM.
On the same count and under the same terms, the figure for `CCN(CC)c1nc(C)nc2c(-c3cc(F)c(OC)cc3Cl)c(C)nn12` is 1.64 nM; for `COCCN(CCOC)c1nc(C)nc2c(-c3ccc(OC)cc3)c(C)nn12` it is 11.5 nM.
As to `CCC(CC)Nc1nc(C)nc2c(-c3cc(OC)c(OC)cc3Br)c(C)nn12`, the IC50 in data set [1] came to 6.08 nM.
In the case of `C=CCN(CC=C)c1nc(C)nc2c(-c3c(C)cc(OC)cc3OC)c(C)nn12`, the IC50 in data set [1] came out at 1 nM.
With `COCC(COC)Nc1nc(C)nc2c(-c3ccc(OC)cc3C)c(C)nn12`, in data set [1], the IC50 worked out at 9.7 nM.
As for `COc1cc(C)c(-c2c(C)nn3c(NC4CCC4)nc(C)nc23)c(OC)c1`, in data set [1], the concentration for half-maximal inhibition (IC50) came to 17.4 nM. The inhibition in vivo at 5 mg/kg amounted to 52% in [2] and 46% in data set [3].
In the case of H-DLTFHLLREMLEMAKAEQEAEQAALNRLLLEEA-NH2, the IC50 in data set [1] was found to be 1.24 nM; in [4], 2 nM; in [5] it was 264 nM.
Consider `COc1ccc(-c2c(C)nn3c(NC4CCC4)nc(C)nc23)c(C)c1`, for which the IC50 in data set [1] was 24.6 nM.
The same measure, in the same setting: the figure for `COc1ccc(-c2c(C)nn3c(N(CCC#N)C4CC4)nc(C)nc23)c(C)c1` is 1.88 nM.
Still for that read-out and setting: to `CCCN(CCC)c1nc(C)nc2c(-c3ccc(OC)cc3C)c(C)nn12` belongs 2.58 nM.
For the compound `CCCN(C)c1nc(C)nc2c(-c3c(C)cc(OC)cc3OC)c(C)nn12`, the IC50 in data set [1] worked out at 6.48 nM.
In data set [1], `CC[C@H](C)Nc1nc(C)nc2c(-c3c(C)cc(OC)cc3OC)c(C)nn12` came in with an IC50 of 2.9 nM. The figures for the inhibition in vivo at 5 mg/kg in data set [2] and in [3] were 72% and 74%, respectively.
Consider `CNC1=Nc2ccc(Cl)cc2C(c2ccccc2)=[N+]([O-])C1` [CHLORDIAZEPOXIDE], for which the Activity in data set [6] amounted to 2249 cm. In addition, the Time in data set [7] is 121 s.
`CCC1CCCCN1c1nc(C)nc2c(-c3c(C)cc(OC)cc3OC)c(C)nn12` (centres undefined) yielded a half-maximal inhibitory concentration (IC50) in [1] of 3.26 nM.
`COCCN(CCOC)c1nc(C)nc2c(-c3c(C)cc(OC)cc3C)c(C)nn12`: the IC50 in data set [1] turned out to be 2.74 nM.
On to `CCC(CC)Nc1nc(C)nc2c(-c3cc(F)c(OC)cc3C)c(C)nn12`, for which the IC50 in data set [1] is 1.9 nM. Besides, the inhibition in vivo at 5 mg/kg turned out to be 81% in data set [2] and 25% in data set [3].
In turn, `COCCN(CCOC)c1nc(C)nc2c(-c3c(C)cc(OC)cc3OC)c(C)nn12` displayed an IC50 in data set [1] of 7.96 nM.
Compound `CCN(CC)c1nc(C)nc2c(-c3ccc(OC)cc3C)c(C)nn12` yielded an IC50 in data set [1] of 6.08 nM.
Take `CCC(CC)Nc1nc(C)nc2c(-c3c(C)cc(OC)cc3OC)c(C)nn12`: the IC50 in data set [1] amounted to 5 nM. The inhibition in vivo at 5 mg/kg amounted to 80% in [2] and 56% in data set [3].
As for `COCCN(CCOC)c1nc(C)nc2c(-c3cc(OC)c(OC)cc3Br)c(C)nn12`, the IC50 in data set [1] worked out at 4.99 nM.
Compound `COCCN(CCOC)c1nc(C)nc2c(-c3cc(OC)c(OC)cc3C)c(C)nn12` gave a 50% inhibitory concentration (IC50) in data set [1] of 13.7 nM.
In [1], `CCCN(CCC)c1nc(C)nc2c(-c3c(C)cc(OC)cc3OC)c(C)nn12` yielded an IC50 of 3.72 nM.
In [1], `CCN(CCC#N)c1nc(C)nc2c(-c3c(C)cc(OC)cc3OC)c(C)nn12` came in with an IC50 of 2.48 nM.
For `CCOCC(COCC)Nc1nc(C)nc2c(-c3ccc(OC)cc3C)c(C)nn12`, the IC50 in data set [1] was found to be 19.3 nM.
In turn, `COCC(COC)Nc1nc(C)nc2c(-c3ccc(Cl)cc3Cl)c(C)nn12` returned a 50% inhibitory concentration (IC50) in [1] of 4.2 nM. For the same compound, the outcome in [8] was Active. In addition, in [9], the Activity was 52%.
`CCCCN(CC)c1nc(C)nc2c(-c3c(C)cc(OC)cc3OC)c(C)nn12` gave a half-inhibitory concentration (IC50) in data set [1] of 1.72 nM.
Consider `C=CCN(C)c1nc(C)nc2c(-c3c(C)cc(OC)cc3OC)c(C)nn12`, for which the concentration for half-maximal inhibition (IC50) in data set [1] came to 4.92 nM.
